ChEMBL document CHEMBL1157803 (J Med Chem, 2010)
Active and inactive are the calls of the source. The calls are words filed in the database; no cut-off is given here.

Key:
[1] = Inhibition of rat recombinant PFT expressed in insect Sf9 cells by scintillation proximity assay
Trypanosoma cruzi [2] = test: Antitrypanosomal activity against Trypanosoma cruzi Tulahuen amastigotes infected in […] 3T3 cells after 7 days by alamar blue assay; format: functional, organism-based; settings: NIH3T3, 168 h
Method in brief: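 T. cruzi amastigotes grown inside mammalian host 3T3 cells were exposed to compounds to measure parasite killing.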

Cytochrome P450 3A4 = Cytochrome P450 3A4 (Homo sapiens, UniProt P08684); test: Inhibition of human recombinant CYP3A4; format: ADME
[3] = target: Sterol 14-alpha demethylase (Trypanosoma cruzi (strain CL Brener)) (UniProt Q7Z1V1); test: Binding affinity to Trypanosoma cruzi recombinant lanosterol 14-alpha-demethylase by optical spectroscopy
Method in brief: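 Recombinant T. cruzi lanosterol 14α-demethylase at 1.4 μM was titrated with 0.2–2 μM compound. Binding was followed by difference optical spectroscopy of the visible heme Soret band.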

Trypanosoma cruzi [4] = test: Ratio of EC50 for tipifarnib to drug for antitrypanosomal activity against Trypanosoma cruzi Tulahuen amastigotes infected in […] 3T3 cells after 7 days by alamar blue assay; format: functional, NIH3T3

Chain of Cytochrome P450 3A4 (P08684 whole entry): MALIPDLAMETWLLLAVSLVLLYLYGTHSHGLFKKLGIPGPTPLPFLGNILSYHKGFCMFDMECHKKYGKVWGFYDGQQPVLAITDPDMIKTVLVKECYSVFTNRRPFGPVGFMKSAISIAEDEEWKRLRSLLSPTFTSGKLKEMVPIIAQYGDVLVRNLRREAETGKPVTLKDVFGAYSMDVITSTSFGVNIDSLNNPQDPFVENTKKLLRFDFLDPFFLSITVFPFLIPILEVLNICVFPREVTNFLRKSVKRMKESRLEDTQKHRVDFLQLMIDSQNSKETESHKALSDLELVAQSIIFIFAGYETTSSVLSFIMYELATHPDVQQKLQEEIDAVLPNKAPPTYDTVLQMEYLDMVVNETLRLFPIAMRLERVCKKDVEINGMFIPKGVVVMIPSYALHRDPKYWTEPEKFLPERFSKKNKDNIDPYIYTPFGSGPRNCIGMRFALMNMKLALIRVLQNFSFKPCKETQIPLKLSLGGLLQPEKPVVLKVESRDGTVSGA
Chain of Sterol 14-alpha demethylase (Trypanosoma cruzi (strain CL Brener)) (Q7Z1V1 whole entry, looked up): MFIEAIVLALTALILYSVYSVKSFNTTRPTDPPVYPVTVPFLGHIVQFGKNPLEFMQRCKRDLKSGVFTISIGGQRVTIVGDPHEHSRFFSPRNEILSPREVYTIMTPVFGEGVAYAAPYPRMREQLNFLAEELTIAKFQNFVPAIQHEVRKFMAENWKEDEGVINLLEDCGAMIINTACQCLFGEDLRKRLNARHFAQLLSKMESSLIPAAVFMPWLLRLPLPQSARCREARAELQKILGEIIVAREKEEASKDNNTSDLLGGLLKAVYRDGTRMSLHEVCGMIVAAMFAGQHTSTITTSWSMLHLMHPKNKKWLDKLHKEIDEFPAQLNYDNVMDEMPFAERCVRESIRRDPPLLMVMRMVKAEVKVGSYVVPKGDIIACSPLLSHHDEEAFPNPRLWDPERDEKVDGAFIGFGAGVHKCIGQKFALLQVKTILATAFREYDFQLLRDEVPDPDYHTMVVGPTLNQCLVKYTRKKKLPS

EC50 (Trypanosoma cruzi [2]) [nM] | IC50 (Cytochrome P450 3A4) [nM] | Activity [3] | Compound | IC50 [1] [nM] | Ratio EC50 (Trypanosoma cruzi [4])
0.7 | – | – | COC(c1ccc(Cl)cc1)(c1ccc2c(c1)c(-c1ccccc1C)cc(=O)n2C)c1cncn1C (centres undefined) | 3260 | –
2 | – | – | COC(c1ccc(Cl)cc1)(c1ccc2c(c1)c(-c1ccc(C)cc1)cc(=O)n2C)c1cncn1C (centres undefined) | 410 | –
0.8 | 2350 | – | COC(c1ccc(Cl)cc1)(c1ccc2c(c1)c(-c1ccccc1)cc(=O)n2C)c1cncn1C (centres undefined) | 330 | –
0.5 | – | – | COC(c1ccc(Cl)cc1)(c1ccc2c(c1)c(-c1ccc(F)cc1)cc(=O)n2C)c1cncn1C (centres undefined) | 991 | –
320 | – | – | COC(c1ccc(Cl)cc1)(c1ccc2c(c1)c(-c1cccc(-c3ccccc3)c1)cc(=O)n2C)c1cncn1C (centres undefined) | – | –
1.1 | – | – | COC(c1ccc(Cl)cc1)(c1ccc2c(c1)c(-c1cccc(F)c1)cc(=O)n2C)c1cncn1C (centres undefined) | 343 | –
3 | – | – | COC(c1ccc(C)cc1)(c1ccc2c(c1)c(-c1cccc(Cl)c1)cc(=O)n2C)c1cncn1C (centres undefined) | – | –
1.2 | – | – | COC(c1ccc(Cl)cc1)(c1ccc2c(c1)c(-c1cccc(C)c1)cc(=O)n2C)c1cncn1C (centres undefined) | 85 | –
3.21 | – | – | COC(c1ccc(Cl)cc1)(c1ccc2c(c1)c(-c1c(Cl)cccc1Cl)cc(=O)n2C)c1cncn1C (centres undefined) | > 10000 | –
10 | – | – | CCc1ccc(C(OC)(c2ccc3c(c2)c(-c2cccc(Cl)c2)cc(=O)n3C)c2cncn2C)cc1 (centres undefined) | – | –
33 | – | – | COC(c1ccc(C(C)C)cc1)(c1ccc2c(c1)c(-c1cccc(Cl)c1)cc(=O)n2C)c1cncn1C (centres undefined) | – | –
1.8 | – | – | COC(c1ccc(Cl)cc1)(c1ccc2c(c1)c(-c1c(C)cccc1C)cc(=O)n2C)c1cncn1C (centres undefined) | > 10000 | –
3.1 | – | – | COC(c1ccc(Cl)cc1)(c1ccc2c(c1)c(-c1cccc(Cl)c1)cc(=O)n2C)c1cncn1C (centres undefined) | 65 | –
83 | – | – | COC(c1ccc(Cl)cc1)(c1ccc2c(c1)c(-c1cccc(Cc3ccccc3)c1)cc(=O)n2C)c1cncn1C (centres undefined) | – | –
0.8 | – | – | COC(c1ccc(Cl)cc1)(c1ccc2c(c1)c(-c1ccccc1F)cc(=O)n2C)c1cncn1C (centres undefined) | 1870 | –
0.82 | 923 | – | COC(c1ccc(Cl)cc1)(c1ccc2c(c1)c(-c1ccc(Cl)cc1)cc(=O)n2C)c1cncn1C (centres undefined) | 6040 | –
12 | – | – | COC(c1ccc(Cl)cc1)(c1ccc2c(c1)c(-c1cccc(C(F)(F)F)c1)cc(=O)n2C)c1cncn1C (centres undefined) | 1320 | –
2.2 | – | – | COC(c1ccc2ccccc2c1)(c1ccc2c(c1)c(-c1cccc(Cl)c1)cc(=O)n2C)c1cncn1C (centres undefined) | 2300 | –

The remaining lines, values behind:

Compound | EC50 (Trypanosoma cruzi [2]) [nM] | IC50 (Cytochrome P450 3A4) [nM] | Activity [3] | IC50 [1] [nM] | Ratio EC50 (Trypanosoma cruzi [4])
COC(c1ccc(Cl)cc1)(c1ccc2c(c1)c(-c1cc(C)cc(C)c1)cc(=O)n2C)c1cncn1C (centres undefined) | 1.4 | – | – | 470 | –
CCn1cncc1C(OC)(c1ccc(Cl)cc1)c1ccc2c(c1)c(-c1cccc(Cl)c1)cc(=O)n2C (centres undefined) | 3 | – | – | 970 | –
COC(c1ccc(Cl)cc1)(c1ccc2c(c1)c(-c1c(F)cccc1F)cc(=O)n2C)c1cncn1C (centres undefined) | 0.31 | 275 | Active | > 10000 | –
Cn1cncc1C(O)(c1ccc(Cl)cc1)c1ccc2c(c1)c(-c1cccc(Cl)c1)cc(=O)n2C (centres undefined) | 17 | – | – | 8 | –
CNC(c1ccc(Cl)cc1)(c1ccc2c(c1)c(-c1cccc(Cl)c1C)cc(=O)n2C)c1cncn1C (centres undefined) | 5 | – | – | 957 | –
CCn1cncc1C(O)(c1ccc(Cl)cc1)c1ccc2c(c1)c(-c1cccc(Cl)c1)cc(=O)n2C (centres undefined) | 228 | – | – | 30 | –
CCn1cncc1C(NC)(c1ccc(Cl)cc1)c1ccc2c(c1)c(-c1cccc(Cl)c1)cc(=O)n2C (centres undefined) | 100 | – | – | 66 | –
Cc1c(Cl)cccc1-c1cc(=O)n(C)c2ccc(C(O)(c3ccc(Cl)cc3)c3cncn3C)cc12 (centres undefined) | 112 | – | – | 796 | –
Cn1cncc1[C@@](N)(c1ccc(Cl)cc1)c1ccc2c(c1)c(-c1cccc(Cl)c1)cc(=O)n2C [TIPIFARNIB] | – | – | – | 0.7 | –
COC(c1ccc(Cl)cc1)(c1ccc2c(c1)c(-c1cccc(Cl)c1C)cc(=O)n2C)c1cncn1C (centres undefined) | 0.6 | – | – | > 5000 | 10
CCCOC(c1ccc(Cl)cc1)(c1ccc2c(c1)c(-c1cccc(Cl)c1C)cc(=O)n2C)c1cncn1C (centres undefined) | 69 | – | – | > 5000 | –
CCn1cncc1C(N)(c1ccc(Cl)cc1)c1ccc2c(c1)c(-c1cccc(Cl)c1)cc(=O)n2C (centres undefined) | 118 | – | – | 28 | –
COC(c1ccc(Cl)cc1)(c1ccc2c(c1)c(-c1ccccc1C(F)(F)F)cc(=O)n2C)c1cncn1C (centres undefined) | 0.8 | – | – | > 5000 | –
CCOC(c1ccc(Cl)cc1)(c1ccc2c(c1)c(-c1cccc(Cl)c1C)cc(=O)n2C)c1cncn1C (centres undefined) | 27 | – | – | > 10000 | –
COC(c1ccc(C(F)(F)F)cc1)(c1ccc2c(c1)c(-c1cccc(Cl)c1)cc(=O)n2C)c1cncn1C (centres undefined) | 5 | – | – | – | –
